Screening results as filed in PubChem BioAssay.
An excerpt weighted towards active compounds, which were near 4.2% of everything screened.
TAAR1 agonist = human TAAR1 agonism; CHO RD-HGA16 TAAR1, Fluo-8 calcium fluorescence; vehicle wells 0%, saturating PEA agonist 100%; activation, % at 3 µM; actives 0.99% (n = 360,000);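 active = activation above the mean activation of all test compounds in the run plus 3 SD, cut at about 38% in these data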
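System: CHO RD-HGA16 cells carrying human TAAR1 plus Gα16; Incubation: 17-24 h seeding, 75 min 37 °C dye, 30 min RT; Measured by: Fluo-8 fluorescence, 5 s baseline then 140 s kinetic read; Control set: DMSO and PEA EC100; Replication: single well for each compound.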
TAAR1 antagonist = human TAAR1 antagonism | Q96RJ0 | CHO RD-HGA16 TAAR1, Fluo-8 calcium fluorescence, antagonist | inhibition, % at 3 µM | actives 1.5% (n = 360,000) | AID 624466;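 active = inhibition above a per-plate cutoff, the mean inhibition of test compounds on that plate plus 3 SD, cut at about 49% in these data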;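 note: 0% = DMSO plus EC80 beta-PEA response and 100% = DMSO alone without agonist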
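Material: CHO RD-HGA16 cells bearing hTAAR1; compound dosing: one-point dosing, 3 µM nominal final; schedule: dye loading 75 min at 37 °C, then 30 min room temperature; measured by: calcium fluorescence with Fluo-8; control set: vehicle and agonist controls; replication: n of 1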
GalR3 antag = human GalR3 antagonism | AID 651719 | actives 0.44% (n = 360,000) | O60755 | inhibition, % at 3 µM | HEK293 GalR3-CNG cAMP membrane potential fluorescence; galR3 body fused to GalR1 C-terminus;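 active = inhibition above the screen-wide average plus 3 SD, cut at about 13% in these data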;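 note: forskolin and galanin both at EC90 stimulate the cells; cAMP rise reported by CNG channel membrane potential dye signal; 0% = forskolin plus galanin with DMSO and 100% = forskolin alone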
CHO parental Ca = signal in parental CHO cells, OX1R antagonist counter-screen; parental CHO-K1, ATP-induced calcium, Fluo-8 fluorescence; inhibition, % at 5.6 µM; actives 0.63% (n = 330,000); AID 463079;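 active = inhibition above that plate's mean sample inhibition plus 3 SD, cut at about 26% in these data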;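 note: 0% = ATP-challenged DMSO wells and 100% = DMSO wells without ATP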
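Test system: untransfected parental CHO cell line; also added: ATP stimulus; dosing: 5.6 µM, single dose; signal: calcium-sensitive Fluo-8 fluorescence; measure: percent inhibition of ATP-evoked calcium rise, normalized to controls; benchmarks: low control ATP plus DMSO, high control DMSO only; replication: one well per compound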
OX1R antag-1 = human HCRTR1 antagonism; CHO/OX1R cells, Fluo-8 calcium fluorescence, orexin A; inhibition, % at 5 µM; actives 0.43% (n = 330,000);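 active = inhibition above its plate's threshold, mean inhibition of all tested compounds on the plate plus 3 SD, cut at about 37% in these data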;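 note: 0% = orexin A challenge wells and 100% = SB-334867-A antagonist wells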
Target sequence (O43613 whole entry, looked up): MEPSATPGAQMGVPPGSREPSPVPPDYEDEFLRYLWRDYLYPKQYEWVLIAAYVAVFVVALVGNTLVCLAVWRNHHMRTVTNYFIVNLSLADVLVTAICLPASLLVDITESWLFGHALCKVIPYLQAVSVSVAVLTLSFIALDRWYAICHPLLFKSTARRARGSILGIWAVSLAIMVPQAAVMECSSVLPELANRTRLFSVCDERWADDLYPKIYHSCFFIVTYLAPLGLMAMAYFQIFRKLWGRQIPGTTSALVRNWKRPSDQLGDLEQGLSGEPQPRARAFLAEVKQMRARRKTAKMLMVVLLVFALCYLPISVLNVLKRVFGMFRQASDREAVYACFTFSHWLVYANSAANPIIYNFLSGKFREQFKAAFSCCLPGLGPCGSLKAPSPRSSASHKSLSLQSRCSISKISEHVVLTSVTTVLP
OX1R antag-2 = OX1R (human) antagonism; AID 485270; O43613; OX1R-expressing cells, FRET antagonist read-out; inhibition, % at 6.6 µM; actives 1.8% (n = 330,000); in the data active = inhibition mostly above about 38%, no sharp cut-off; inactive = mostly below about 40%;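 note: 0% = agonist challenge alone and 100% = reference antagonist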
* = called active by the depositor; x = not tested or not shown.

SMILES	TAAR1 agonist	TAAR1 antagonist	GalR3 antag	CHO parental Ca	OX1R antag-1	OX1R antag-2
Cc1c(C(=O)c2ccc([N+](=O)[O-])cc2)c(=O)n(C)c(=O)n1C	6.8	0.1	-1.3	-6.2	-8.9	73.8*
Clc1ccc(-c2cn3c(n2)-c2ccccc2C3)cc1Cl	-2.6	2.3	-4.7	-21.2	-9.1	50.7*
Cc1noc(C)c1-c1ccc(C(=O)NCc2cccc(Cl)c2)c2occc12	1.4	25.2	-4.1	x	x	x
CC1CCCC(C)N1C(=O)COC(=O)c1ccc([N+](=O)[O-])o1 (stereo unspecified)	1.5	-12.1	-0.4	6.3	-21.7	39.3*
CCn1c(=O)c(C)nn2c3ccccc3nc12	8.7	-9.4	-4.7	-4.0	6.1	23.5
CNC(=O)C(NC(=O)Nc1ccc(C)cc1)C(C)(C)C (stereo unspecified)	-1.4	6.8	-3.4	-14.0	-19.0	18.0
O=C(OCCNc1nc(-c2ccccc2)nc2ccccc12)c1cccnc1	7.8	40.8	-5.1	-5.4	-20.8	47.5*
COc1ccc(NC(=O)c2sc(-c3ccccc3)nc2C)c(OC)c1	-0.3	-3.8	-7.0	-37.8	-3.4	43.4*
COc1cc2ncc(S(=O)(=O)c3ccccc3)c(N3CCC4(CC3)OCCO4)c2cc1OC	12.1	32.8	3.4	-20.6	-36.5	23.2
O=C(O)c1ccc(C(=O)c2cc([N+](=O)[O-])cc([N+](=O)[O-])c2)cc1	-0.5	-23.6	-6.1	x	x	x
Cc1ccc(NC(=O)c2ccccc2NS(=O)(=O)c2ccc(Cl)s2)cc1S(=O)(=O)N1CCOCC1	7.7	18.2	-2.8	0.6	20.8	62.6*
Cc1ccc2nsnc2c1S(=O)(=O)NCc1cccnc1	7.0	7.3	-3.2	7.1	-14.6	38.1
Cc1ccccc1OCC(=O)Nn1c(COc2ccccc2)nc2ccccc2c1=O	9.1	38.1	-3.3	-16.3	-8.7	12.6
COC(=O)c1cc(C(=O)N2CCOCC2)cc([N+](=O)[O-])c1	3.4	-15.2	-4.5	11.3	7.7	76.8*
CC(C)CC(N)c1csc(Nc2ccc(C(=O)c3ccccc3)cc2)n1 (stereo unspecified)	41.0*	28.6	-2.3	x	x	x
COc1cc(C(=O)Nc2c(C(=O)O)[nH]c3ccccc23)cc(OC)c1OC	0.7	-16.3	-6.1	x	x	x
COc1ccc(C(=O)NCC(=O)NCC(=O)OCc2ccc(Cl)cc2)cc1	-0.9	-20.4	-8.9	-23.0	-23.2	-3.9
COc1cccc(C(=O)CN(C(=O)c2ccc(Cl)c(Cl)c2)N2C(=O)c3ccccc3C2=O)c1	6.8	9.7	-7.8	-31.7	-26.3	20.1
CC1Cc2ccccc2N1C(=O)C1CCCCN1S(=O)(=O)c1ccccc1 (stereo unspecified)	2.7	5.3	-2.2	-9.7	4.6	49.2*
CCOc1ccccc1N(CC(=O)Nc1ccccc1)S(=O)(=O)c1ccccc1	3.4	25.9	-7.9	-14.6	-17.9	29.5
O=C(OCC(=O)N1CCC(c2ccccc2)=N1)c1ccc([N+](=O)[O-])s1	2.4	8.4	-5.2	-17.2	-26.8	61.0*
O=C(OC1Cn2c(=O)ccc(=O)n2C1)c1ccc([N+](=O)[O-])cc1	2.2	5.8	-5.7	-5.0	-10.2	45.4*
CN(C)c1ccc(S(=O)(=O)N2CCCCC2)cc1NC(=O)COc1ccccc1F	-0.2	-3.1	-5.2	71.2*	10.3	6.8
O=C(CN1C(=O)c2ccccc2C1=O)Nc1cccc(S(=O)(=O)Nc2ccccc2Cl)c1	-0.4	-32.0	-5.8	-7.4	-6.7	15.7
Cn1cnnc1SCC(=O)Nc1nc(-c2ccc(F)cc2)cs1	6.8	-19.1	-3.7	-4.2	0.4	19.5
SMILES	TAAR1 agonist	TAAR1 antagonist	GalR3 antag	CHO parental Ca	OX1R antag-1	OX1R antag-2
Cc1ccc(C(=O)NNC(=S)NC(=O)c2ccc(Cl)cc2)cc1	146.4*	108.4*	-4.5	34.4*	70.6*	2.9
COc1cc(OC)cc(C(=O)Nc2ccc(C(=O)Nc3ccccc3OC)cc2)c1	11.4	56.5*	-7.2	-11.7	-6.3	6.7
O=C(COC(=O)[C@H](Cc1c[nH]c2ccccc12)NC(=O)c1ccc(Cl)cc1)Nc1ccc2c(c1)OCO2	4.6	11.3	-2.2	34.5*	34.4	6.3
COc1cccc(NC(=O)Nc2nc(SC(C)(C)C)ns2)c1	18.9	58.9*	-11.2	73.6*	75.1*	36.5
O=C(c1ccc(COc2ccccc2Cl)o1)N1CCN(Cc2ccc3c(c2)OCO3)CC1	8.9	30.5	0.1	-15.8	-24.1	16.0
COc1cc(-c2ccc3oc(-c4ccsc4)cc(=O)c3c2)cc(OC)c1OC	9.1	49.9*	-2.8	-19.9	9.0	67.3*
O=C1Oc2ccccc2C(=O)/C1=C/N1CCN(c2ccccc2F)CC1	39.4*	-20.8	-5.7	3.0	-13.3	25.6
Nc1nnc(CCS(=O)(=O)c2ccc(Cl)cc2)s1	9.4	-0.3	-5.6	4.8	-5.9	6.8
O=C1OCCC1Sc1nc2ccccc2s1 (stereo unspecified)	-1.4	7.0	-3.8	-13.0	2.6	14.1
Cc1ccc(/C=N/NC(=O)c2ccc(N(C)S(=O)(=O)c3ccccc3)cc2)cc1	0.3	34.6	-10.4	-17.0	-9.8	20.1
C/C(=N\NC(=O)c1cc(-c2ccco2)nc2ccccc12)c1cccnc1	1.7	-2.2	-8.8	-6.0	-10.7	23.9
C[C@H](CO)N1C[C@H](C)[C@@H](CN(C)C(=O)Nc2ccc(C(F)(F)F)cc2)Oc2c(NC(=O)Nc3ccccc3)cccc2C1=O	6.3	24.0	-2.8	-10.0	-8.5	9.3
O=C(CN1CCCCC1)Nc1nnc(-c2ccccc2)s1	7.9	-5.5	2.9	-7.2	-9.9	6.4
COCC(C)n1c(SCC(=O)N2CCc3ccccc3C2)nc2ccccc2c1=O (stereo unspecified)	-0.5	-9.3	-2.8	-21.3	-24.6	69.5*
CCCCC(=O)Nc1ccnc(-c2cccnc2)n1	6.2	-18.0	-2.4	3.9	-12.2	8.8
O=C(CSc1ccccc1C(=O)O)NC1CCCCCC1	6.6	11.2	-3.1	-6.8	-6.3	14.3
COc1cc2c(cc1OC)C(c1ccccc1)N(C(=O)c1ccccc1)CC2 (stereo unspecified)	2.8	-9.3	-2.1	-12.1	-33.0	-0.7
